Measurements from ChEMBL document CHEMBL5550111, “Design, synthesis and biological evaluation of aryloxy thiophosphoramidate triesters of anticancer nucleoside analogues” (Bioorg Med Chem, 2024).
pIC50: −log10 of the molar value.

Experiments:
[1] = tested on: OVCAR-3; test: Cytotoxicity against human OVCAR-3 cells assessed as maximum inhibition of cell viability upto 198 uM incubated for 72 hrs by MTS assay relative to control; format: functional; details: up to 198 µM
Procedure, shortened: (§1)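 Cells seeded at 0.5 to 100 × 10^3 per well the day before drug addition, then exposed to compound for 72 h. MTS added afterwards, with a further 4 h at 37 °C, and absorbance read. Tested in duplicate at 9 serial 3.16-fold dilutions, top concentration 198 μM. MI% is the maximum inhibition of viability across the tested range.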

[2] = tested on: COLO 205; test: Cytotoxicity against human COLO 205 cells assessed as maximum inhibition of cell viability upto 198 uM incubated for 72 hrs by MTS assay relative to control; format: functional; details: up to 198 µM; procedure, shortened: as §1
[3] = tested on: PANC-1; test: Cytotoxicity against human PANC-1 cells assessed as maximum inhibition of cell viability upto 198 uM incubated for 72 hrs by MTS assay relative to control; format: functional; details: up to 198 µM; procedure, shortened: as §1
[4] = tested on: PANC-1; test: Cytotoxicity against human PANC-1 cells assessed as inhibition of cell viability incubated for 72 hrs by MTS assay; format: functional, cell-based; details: PANC-1, 72 h
Procedure, shortened: (§2)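 Cells seeded at 0.5 to 100 × 10^3 per well the day before treatment, then exposed for 72 h to 9 serial concentrations (3.16-fold dilutions, top 198 μM), in duplicate. MTS added for a final 4 h at 37 °C and absorbance read. IC50 is the concentration giving 50% loss of viability. MI% is the maximum inhibition over the tested range.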

[5] = tested on: HT-29; test: Cytotoxicity against human HT-29 cells assessed as inhibition of cell viability incubated for 72 hrs by MTS assay; format: functional, cell-based; details: HT-29, 72 h; procedure, shortened: as §2
[6] = tested on: PC-3; test: Cytotoxicity against human PC-3 cells assessed as maximum inhibition of cell viability upto 198 uM incubated for 72 hrs by MTS assay relative to control; format: functional; details: up to 198 µM; procedure, shortened: as §1
[7] = tested on: COLO 205; test: Cytotoxicity against human COLO 205 cells assessed as inhibition of cell viability incubated for 72 hrs by MTS assay; format: functional, cell-based; details: COLO 205, 72 h; procedure, shortened: as §2
[8] = tested on: SK-MES-1; test: Cytotoxicity against human SK-MES-1 cells assessed as inhibition of cell viability incubated for 72 hrs by MTS assay; format: functional, cell-based; details: SK-MES-1, 72 h; procedure, shortened: as §2
[9] = tested on: MIA PaCa-2; test: Cytotoxicity against human MIA PaCa-2 cells assessed as maximum inhibition of cell viability upto 198 uM incubated for 72 hrs by MTS assay relative to control; format: functional; details: up to 198 µM; procedure, shortened: as §1
[10] = tested on: MIA PaCa-2; test: Cytotoxicity against human MIA PaCa-2 cells assessed as inhibition of cell viability incubated for 72 hrs by MTS assay; format: functional, cell-based; details: MIA PaCa-2, 72 h; procedure, shortened: as §2
[11] = tested on: HepG2; test: Cytotoxicity against human HepG2 cells assessed as inhibition of cell viability incubated for 72 hrs by MTS assay; format: functional, cell-based; details: HepG2, 72 h; procedure, shortened: as §2
[12] = tested on: SK-MES-1; test: Cytotoxicity against human SK-MES-1 cells assessed as maximum inhibition of cell viability upto 198 uM incubated for 72 hrs by MTS assay relative to control; format: functional; details: up to 198 µM; procedure, shortened: as §1
[13] = Prodrug activation assessed as carboxypeptidase Y (unknown origin) mediated intermediate (2S)-2-[[[(2R,3R,5R)-5-(4-amino-2-oxo-pyrimidin-1-yl)-4,4-difluoro-3-hydroxy-tetrahydrofuran-2-yl]methoxy-phenoxy-phosphinothioyl]amino]propanoic acid formation at 5 mg measured after 5 hrs by 31P-NMR assay; set-up: species or system Homo sapiens
Procedure, shortened: (§3)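 Thiophosphoramidate (5 mg, about 0.008 mmol) dissolved in 150 µL acetone-d6, with 300 µL TRIZMA buffer pH 7.6 added. Enzymatic conversion followed by 31P-NMR.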

[14] = tested on: BXPC-3; test: Cytotoxicity against human BXPC-3 cells assessed as maximum inhibition of cell viability upto 198 uM incubated for 72 hrs by MTS assay relative to control; format: functional; details: up to 198 µM; procedure, shortened: as §1
[15] = tested on: RT112/84; test: Cytotoxicity against human RT112/84 cells assessed as maximum inhibition of cell viability upto 198 uM incubated for 72 hrs by MTS assay relative to control; format: functional; details: up to 198 µM; procedure, shortened: as §1
[16] = tested on: HepG2; test: Cytotoxicity against human HepG2 cells assessed as maximum inhibition of cell viability upto 198 uM incubated for 72 hrs by MTS assay relative to control; format: functional; details: up to 198 µM; procedure, shortened: as §1
[17] = tested on: OVCAR-3; test: Cytotoxicity against human OVCAR-3 cells assessed as inhibition of cell viability incubated for 72 hrs by MTS assay; format: functional, cell-based; details: OVCAR-3, 72 h; procedure, shortened: as §2
[18] = tested on: BXPC-3; test: Cytotoxicity against human BXPC-3 cells assessed as inhibition of cell viability incubated for 72 hrs by MTS assay; format: functional, cell-based; details: BXPC-3, 72 h; procedure, shortened: as §2
[19] = tested on: MDA-MB-231; test: Cytotoxicity against human MDA-MB-231 cells assessed as maximum inhibition of cell viability upto 198 uM incubated for 72 hrs by MTS assay relative to control; format: functional; details: up to 198 µM; procedure, shortened: as §1
[20] = tested on: A2780; test: Cytotoxicity against human A2780 cells assessed as maximum inhibition of cell viability upto 198 uM incubated for 72 hrs by MTS assay relative to control; format: functional; details: up to 198 µM; procedure, shortened: as §1
[21] = tested on: A2780; test: Cytotoxicity against human A2780 cells assessed as inhibition of cell viability incubated for 72 hrs by MTS assay; format: functional, cell-based; details: A2780, 72 h; procedure, shortened: as §2
[22] = Prodrug activation assessed as carboxypeptidase Y (unknown origin) mediated (2S)-2-[[[(2R,3R,5R)-5-(4-amino-2-oxo-pyrimidin-1-yl)-4,4-difluoro-3-hydroxy-tetrahydrofuran-2-yl]methoxy-hydroxy-phosphoryl]amino]propanoic acid formation from intermediate (2S)-2-[[[(2R,3R,5R)-5-(4-amino-2-oxo-pyrimidin-1-yl)-4,4-difluoro-3-hydroxy-tetrahydrofuran-2-yl]methoxy-phenoxy-phosphinothioyl]amino]propanoic acid at 5 mg measured for 48 hrs by 31P-NMR assay; procedure, shortened: as §3
[23] = tested on: MDA-MB-231; test: Cytotoxicity against human MDA-MB-231 cells assessed as inhibition of cell viability incubated for 72 hrs by MTS assay; format: functional, cell-based; details: MDA-MB-231, 72 h; procedure, shortened: as §2
[24] = tested on: RT112/84; test: Cytotoxicity against human RT112/84 cells assessed as inhibition of cell viability incubated for 72 hrs by MTS assay; format: functional, cell-based; details: RT112/84, 72 h; procedure, shortened: as §2
[25] = tested on: PC-3; test: Cytotoxicity against human PC-3 cells assessed as inhibition of cell viability incubated for 72 hrs by MTS assay; format: functional, cell-based; details: PC-3, 72 h; procedure, shortened: as §2
[26] = Cytotoxicity against human T24/83 cells assessed as inhibition of cell viability incubated for 72 hrs by MTS assay; format: functional, cell-based; details: T24/83, 72 h; procedure, shortened: as §2
[27] = tested on: HT-29; test: Cytotoxicity against human HT-29 cells assessed as maximum inhibition of cell viability upto 198 uM incubated for 72 hrs by MTS assay relative to control; format: functional; details: up to 198 µM; procedure, shortened: as §1

For `C[C@H](NP(=S)(OC[C@H]1O[C@@H](n2ccc(N)nc2=O)C(F)(F)[C@@H]1O)Oc1ccccc1)C(=O)OCc1ccccc1` (some centres not stated), the Imax [1] was 46%, the Imax [2] was 97% and the Imax [3] was 99%. For the same compound, the pIC50 [4] was 4.12, the pIC50 [5] was 4.94 and the Imax [6] was 96%. It also gave a pIC50 [7] of 4.65, a pIC50 [8] of 6.04 and an Imax [9] of 99%. For the same compound, the pIC50 [10] was 5.42, the pIC50 [11] was 4.57 and the Imax [12] was 94%. The Drug metabolism [13] was “Metabolite_Detected”, the Imax [14] was 95% and the Imax [15] was 94%. The Imax [16] was 98%, the pIC50 [17] was 4.01 and the pIC50 [18] was 5.09. The Imax [19] was 91%, the Imax [20] was 100% and the pIC50 [21] was 5.45. For the same compound, the Drug metabolism [22] was “Metabolite_Detected”, the pIC50 [23] was 4.93 and the pIC50 [24] was 6.04. It also gave a pIC50 [25] of 4.36, a pIC50 [26] of 6.49 and an Imax [27] of 99%.
